In publication PMC3313004 (Molecular Microbiology, 2012):

Tests used:
[1] = test system: TcdBHV; experiment: In vitro TcdB autoprocessing assay; type: biochemical, Clostridium difficile BI17
[2] = target: T1, TcdBHIST (Clostridioides difficile, UniProt P18177); experiment: In vitro TcdB autoprocessing assay; type: biochemical, Clostridium difficile 10463
[3] = test system: TcdBHV; experiment: AWP19 probe labeling of TcdB; type: biochemical, Clostridium difficile BI17; conditions: 1 h IP6, then AWP19 in 10-fold molar excess
[4] = target: T1, TcdBHIST; experiment: AWP19 probe labeling of TcdB; type: biochemical, Clostridium difficile 10463; conditions: 1 h IP6, then AWP19 in 10-fold molar excess
[5] = test system: TcdBHV treated CHO-K1 cells; experiment: Inactivation of TcdB in cell culture; type: cell-based; conditions: TcdBHV pre-incubated with 100 µM inhibitor; 24 hrs
Procedure, shortened: (§1)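 CHO-K1 cells were seeded at 1–2 × 10^4 cells/well in F12-K medium with 10% FBS. Toxin at 0.037, 0.37 or 3.7 pM was preincubated for 30 min in F12-K medium with 100 µM of the CPD inhibitor Ac-GSL-AOMK, then added to wells in triplicate. Cells were kept 24 h at 37°C, 6% CO₂, and viability was read by CCK-8.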

[6] = test system: TcdBHV; experiment: In vitro inhibition of IP6-induced processing with Ac-GSL-AOMK; type: biochemical, Clostridium difficile BI17
[7] = test system: TcdBHIST treated CHO-K1 cells; experiment: Inactivation of TcdB in cell culture; type: cell-based; conditions: TcdBHIST pre-incubated with 100 µM inhibitor; 24 hrs
Procedure, shortened: as §1

[8] = target: T1, TcdBHIST
[9] = up to 100 µM inhibitor, 25 µM IP6, 3 independent experiments

T1 sequence (P18177 whole entry): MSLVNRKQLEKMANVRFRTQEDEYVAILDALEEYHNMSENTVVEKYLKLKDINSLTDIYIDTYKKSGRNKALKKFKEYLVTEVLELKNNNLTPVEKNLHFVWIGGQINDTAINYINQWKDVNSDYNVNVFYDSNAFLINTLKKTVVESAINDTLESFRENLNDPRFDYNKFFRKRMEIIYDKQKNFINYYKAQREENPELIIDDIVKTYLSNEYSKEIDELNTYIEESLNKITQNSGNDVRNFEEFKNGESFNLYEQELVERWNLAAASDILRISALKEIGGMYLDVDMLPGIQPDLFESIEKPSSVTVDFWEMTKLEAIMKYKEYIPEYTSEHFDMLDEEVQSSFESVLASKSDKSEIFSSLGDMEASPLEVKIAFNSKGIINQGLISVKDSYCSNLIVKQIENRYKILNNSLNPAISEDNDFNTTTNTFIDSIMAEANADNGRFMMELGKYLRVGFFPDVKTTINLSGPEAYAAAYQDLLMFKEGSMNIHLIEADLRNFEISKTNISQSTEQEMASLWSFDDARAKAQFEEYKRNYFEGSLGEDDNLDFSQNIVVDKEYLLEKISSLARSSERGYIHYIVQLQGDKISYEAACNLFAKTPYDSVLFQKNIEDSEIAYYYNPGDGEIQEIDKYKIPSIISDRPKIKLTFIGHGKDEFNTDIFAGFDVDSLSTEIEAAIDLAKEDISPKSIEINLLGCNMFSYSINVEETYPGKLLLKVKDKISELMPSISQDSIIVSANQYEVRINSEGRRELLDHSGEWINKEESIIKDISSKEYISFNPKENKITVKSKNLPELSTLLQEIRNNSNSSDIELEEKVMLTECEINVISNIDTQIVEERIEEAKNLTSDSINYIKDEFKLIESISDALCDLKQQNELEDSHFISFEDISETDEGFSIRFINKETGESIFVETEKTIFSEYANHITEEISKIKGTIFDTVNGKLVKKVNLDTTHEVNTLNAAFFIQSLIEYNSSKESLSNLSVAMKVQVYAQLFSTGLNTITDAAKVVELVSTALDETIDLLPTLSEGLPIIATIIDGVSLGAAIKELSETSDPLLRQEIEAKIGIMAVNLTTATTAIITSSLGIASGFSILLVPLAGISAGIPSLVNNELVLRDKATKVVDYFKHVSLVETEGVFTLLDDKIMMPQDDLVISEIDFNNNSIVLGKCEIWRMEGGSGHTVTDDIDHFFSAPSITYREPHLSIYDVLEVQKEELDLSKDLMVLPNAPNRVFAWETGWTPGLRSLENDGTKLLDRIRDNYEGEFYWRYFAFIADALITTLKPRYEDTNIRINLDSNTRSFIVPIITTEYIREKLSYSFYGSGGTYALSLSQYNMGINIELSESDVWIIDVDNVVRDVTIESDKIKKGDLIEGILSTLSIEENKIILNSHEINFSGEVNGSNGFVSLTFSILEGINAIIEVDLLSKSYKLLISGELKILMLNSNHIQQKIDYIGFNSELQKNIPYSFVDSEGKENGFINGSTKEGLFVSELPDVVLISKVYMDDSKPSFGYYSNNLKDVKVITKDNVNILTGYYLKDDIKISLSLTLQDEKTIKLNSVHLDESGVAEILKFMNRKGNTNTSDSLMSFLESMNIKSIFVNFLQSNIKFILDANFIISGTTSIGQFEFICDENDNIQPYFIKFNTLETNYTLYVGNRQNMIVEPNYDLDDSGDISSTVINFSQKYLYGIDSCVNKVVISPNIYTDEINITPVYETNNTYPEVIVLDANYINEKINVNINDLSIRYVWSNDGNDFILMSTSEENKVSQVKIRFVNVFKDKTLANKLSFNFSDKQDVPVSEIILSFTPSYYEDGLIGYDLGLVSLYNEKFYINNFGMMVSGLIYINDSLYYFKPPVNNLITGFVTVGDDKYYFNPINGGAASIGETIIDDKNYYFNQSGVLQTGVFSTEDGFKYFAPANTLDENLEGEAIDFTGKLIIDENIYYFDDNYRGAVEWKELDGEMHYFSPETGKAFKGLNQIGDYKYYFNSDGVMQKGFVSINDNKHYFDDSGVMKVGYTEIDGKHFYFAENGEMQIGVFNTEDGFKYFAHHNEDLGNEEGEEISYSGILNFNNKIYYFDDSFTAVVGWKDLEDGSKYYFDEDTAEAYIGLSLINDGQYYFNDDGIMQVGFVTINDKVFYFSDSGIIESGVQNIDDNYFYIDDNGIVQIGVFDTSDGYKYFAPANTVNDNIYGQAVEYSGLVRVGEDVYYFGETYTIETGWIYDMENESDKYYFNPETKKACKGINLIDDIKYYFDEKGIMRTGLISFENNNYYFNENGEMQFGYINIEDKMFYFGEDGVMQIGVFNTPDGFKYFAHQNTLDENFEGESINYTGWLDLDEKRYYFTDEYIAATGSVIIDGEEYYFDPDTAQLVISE

O[C@@H](CS)[C@@H](O)CS (racemic) [DTT, Dithiothreitol]
time to maximum activation ([1]; 5 mM DTT in place of IP6): approximately 1 h
time to activation of processing ([1]; 5 mM DTT in place of IP6, 90 min time-course): ≤ 15 min
activation of processing ([2]; 5 mM DTT, 90 min time-course): just slightly above the level of detection

O=P(O)(O)OC1C(OP(=O)(O)O)C(OP(=O)(O)O)C(OP(=O)(O)O)C(OP(=O)(O)O)C1OP(=O)(O)O (centres unmarked) [IP6, inositol hexakisphosphate]
time to half-maximal level of proteolysis ([1]; 100 µM IP6): ≤ 2 min
percent cleavage (autoprocessing) ([1]; 100 µM IP6, within the first hour): ~80%
IP6 concentration at which AWP19-labeled toxin could be detected [3]: 5 µM
time to half-maximal level of proteolysis ([2]; 100 µM IP6): ≤ 2 min
maximal processing ([2]; 100 µM IP6, up to 60 min): under 60%
IP6 concentration at which AWP19-labeled toxin could be detected [4]: 5 µM

Ac-GSL-AOMK
protection of CHO cells from toxin [5]: not as functional
concentration at which inhibition of IP6-induced processing was detectable ([6]; 25 µM IP6): around 12.5 µM
effect of inhibitor without IP6 ([6]; no IP6 (data not shown)): no effect
maximum percent inhibition of processing [6, 9]: around 60%
protection of CHO cells from toxin [7]: provided protection
concentration at which inhibition of IP6-induced processing was detectable ([8]; 25 µM IP6): around 12.5 µM
effect of inhibitor without IP6 ([8]; no IP6 (data not shown)): no effect
percent of proteolysis blocked [8, 9]: ~100%
